# From ChEMBL document CHEMBL1123806, “Effects of derivatives of kahweol and cafestol on the activity of glutathione S-transferase in mice” (1987)
# Columns and labels:
# Mus musculus [1] = organism: Mus musculus; test: Tissue acid-soluble sulfhydryl levels of small bowel mucosa of ICR/Ha mice. P < 0.005; type: functional
# Summary of the method: (§1)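 Same dosing: 10 μmol po daily for 3 days in cottonseed oil/10% ethanol, vehicle controls, tissues taken 24 h after the last dose. Homogenate (phosphate pH 7.5) used at once. Ellman method: equal volume 4% sulfosalicylic acid, then supernatant plus 9 volumes of 0.1 mM DTNB in 0.1 M phosphate pH 8.0. Read spectrophotometrically. Units µmol SH/g tissue, mean ± SD; ratio = treated/control.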
# [2] = biological target: T1, Glutathione S-transferase Mu 1 (Mus musculus) (UniProt P10649); test: Ratio is the compound /control(Specific activity in liver(GST)); type: functional, tissue-based
# T1 sequence (whole entry): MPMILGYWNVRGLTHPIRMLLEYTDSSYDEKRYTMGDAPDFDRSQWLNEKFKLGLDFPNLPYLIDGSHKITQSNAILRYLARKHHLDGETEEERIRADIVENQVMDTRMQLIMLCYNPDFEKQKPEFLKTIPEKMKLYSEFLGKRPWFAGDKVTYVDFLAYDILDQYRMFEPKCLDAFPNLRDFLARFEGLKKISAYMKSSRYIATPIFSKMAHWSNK
# Summary of the method: (§2)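 Mice (6-8 wk, groups of 4-5, semipurified diet) dosed po once daily for 3 days with 10 μmol in 0.2 mL cottonseed oil/10% ethanol. Vehicle-only controls. Killed 24 h after the last dose. Tissue homogenized in phosphate buffer pH 7.5, then spun at 100000g for 1 h to give cytosol. CDNB conjugation read at 340 nm, 30 °C, pH 6.5 phosphate, 5 mM GSH, 1 mM CDNB. Units µmol/min/mg protein, mean ± SD; ratio = treated/control.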
# Mus musculus [3] = organism: Mus musculus; test: Ratio is the compound /control(SH in small bowel mucosa); type: functional; summary of the method: as §1
# Mus musculus [4] = organism: Mus musculus; test: GST activity in the cytosols of small bowel mucosa of ICR/Ha mice was determined by using 1-Chloro-2,4-dinitrobenzene as the substrate.; type: functional; summary of the method: as §2
# [5] = Ratio is the compound /control(SH level in liver); type: functional, Mus musculus; summary of the method: as §1
# Mus musculus [6] = organism: Mus musculus; test: Tissue acid-soluble sulfhydryl levels of liver of ICR/Ha mice. P<0.005; type: functional; summary of the method: as §1
# [7] = biological target: T1, Glutathione S-transferase Mu 1 (Mus musculus); test: GST activity in the cytosols of liver of ICR/Ha mice, using 1-Chloro-2,4-dinitrobenzene as substrate; type: functional, tissue-based; summary of the method: as §2
# [8] = biological target: T1, Glutathione S-transferase Mu 1 (Mus musculus); test: Ratio is the compound /control(Specific activity in small bowel mucosa(GST)); type: functional; summary of the method: as §2
# [9] = biological target: T1, Glutathione S-transferase Mu 1 (Mus musculus); test: GST activity in the cytosols of the forestomach of ICR/Ha mice was determined by using 1-Chloro-2,4-dinitrobenzene as the substrate; type: functional, tissue-based; settings: Stomach; summary of the method: as §2
# [10] = Tissue acid-soluble sulfhydryl levels of liver of ICR/Ha mice.; type: functional, Mus musculus; summary of the method: as §1
# [11] = biological target: T1, Glutathione S-transferase Mu 1 (Mus musculus); test: GST activity in the cytosols of the lung of ICR/Ha mice was determined by using 1-Chloro-2,4-dinitrobenzene as the substrate; type: functional; summary of the method: as §2
# Mus musculus [12] = organism: Mus musculus; test: Tissue acid-soluble sulfhydryl levels of small bowel mucosa of ICR/Ha mice.; type: functional; summary of the method: as §1
# [13] = biological target: T1, Glutathione S-transferase Mu 1 (Mus musculus); test: Ratio is the compound /control(Specific activity in forestomach); type: functional, tissue-based; settings: Stomach; summary of the method: as §2
# [14] = biological target: T1, Glutathione S-transferase Mu 1 (Mus musculus); test: GST activity in the cytosols of small bowel mucosa of ICR/Ha mice was determined by using 1-Chloro-2,4-di nitrobenzene as the substrate.; type: functional; summary of the method: as §2
# [15] = biological target: T1, Glutathione S-transferase Mu 1 (Mus musculus); test: Ratio is the compound /control(Specific activity in lung); type: functional; summary of the method: as §2
# Mus musculus [16] = organism: Mus musculus; test: Tissue acid-soluble sulfhydryl levels of small bowel mucosa of ICR/Ha mice; type: functional; summary of the method: as §1
# [17] = Tissue acid-soluble sulfhydryl levels of liver of ICR/Ha mice; type: functional, Mus musculus; summary of the method: as §1
# Mus musculus [18] = organism: Mus musculus; test: GST activity in the cytosols of small bowel mucosa of ICR/Ha mice was determined by using 1-Chloro-2,4-dinitrobenzene as the substrate; type: functional; summary of the method: as §2
# Mus musculus [19] = organism: Mus musculus; test: GST activity in the cytosols of small bowel mucosa of ICR/Ha mice was determined by using 1-Chloro-2,4-di nitrobenzene as the substrate; type: functional; summary of the method: as §2
Structure (SMILES),Ratio [2],Specific activity (uM min-1 (mg of protein)-1) [7],Ratio [8],Specific activity (uM min-1 (mg of protein)-1) [9],Specific activity (uM min-1 (mg of protein)-1) [11],Ratio [13],Specific activity (uM min-1 (mg of protein)-1) [14],Ratio [15],SH level (Mus musculus [1]) [µM/g],Ratio (Mus musculus [3]),Specific activity (Mus musculus [4]),Ratio [5],SH level (Mus musculus [6]) [µM/g],SH level [10] [µM/g],SH level (Mus musculus [12]) [µmol/g],SH level (Mus musculus [16]) [µmol/g],SH level [17] [µM/g],Specific activity (Mus musculus [18]),Specific activity (Mus musculus [19])
C[C@@]12CCc3occc3C1CC[C@@]13CC(CCC12)C(O)(CO)C3 (stereo not given in full),2,3.35,3.8,0.91,0.26,1.2,1.36,1,–,1.5,–,2,–,14.9,7.9,–,–,–,–
CC(=O)OC[C@@]1(O)C[C@@]23CC[C@@H]4c5ccoc5CC[C@@]4(C)[C@@H]2CC[C@@H]1C3 [CAFESTOL ACETATE],2.74,3.24,7.5,–,–,–,–,–,–,2,3 uM min-1 (mg of protein)-1,1.41,–,14.3,12,–,–,–,–
CC(=O)OC1C[C@@]23CCC4c5ccoc5C=C[C@@]4(C)C2CCC1C3 (stereo not given in full),2.6,3.68,6.9,0.94,0.3,1.4,2.06,1,–,1.7,–,1.1,–,–,–,10.8,10.1,–,–
C[C@@]12C=Cc3occc3C1CC[C@]13CCC(CCC12)C3 (stereo not given in full),2.1,3.06,3.9,0.63,0.36,0.9,–,1.2,–,1.2,–,1.1,–,–,–,7.8,9.5,–,1.18 uM min-1 (mg of protein)-1
C[C@@]12CCc3occc3C1CC[C@]13CC(=O)C(CCC12)C3 (stereo not given in full),1.7,2.85,5.7,0.88,0.29,1.2,2.06,1.1,–,1.9,–,1.8,–,13.3,10.3,–,–,–,–

# More lines, main results first:
Ratio [2],Specific activity (uM min-1 (mg of protein)-1) [7],Ratio [8],Specific activity (uM min-1 (mg of protein)-1) [9],Specific activity (uM min-1 (mg of protein)-1) [11],Ratio [13],Specific activity (uM min-1 (mg of protein)-1) [14],Ratio [15],Structure (SMILES),SH level (Mus musculus [1]) [µM/g],Ratio (Mus musculus [3]),Specific activity (Mus musculus [4]),Ratio [5],SH level (Mus musculus [6]) [µM/g],SH level [10] [µM/g],SH level (Mus musculus [12]) [µmol/g],SH level (Mus musculus [16]) [µmol/g],SH level [17] [µM/g],Specific activity (Mus musculus [18]),Specific activity (Mus musculus [19])
1.06,1.25,1,–,–,–,–,–,CC(=O)OC[C@@]1(O)C[C@@]23CCC4[C@H]5CCO[C@H]5CC[C@@]4(C)C2CCC1C3 (stereo not given in full),8.2,1.4,0.41 uM min-1 (mg of protein)-1,1.42,14.3,–,–,–,–,–,–
1.04,1.22,1.1,–,–,–,–,–,C[C@@]12CCC3=C(CCO3)C1CC[C@@]13CC(CCC12)[C@@](O)(CO)C3 (stereo not given in full),–,1.1,0.42 uM min-1 (mg of protein)-1,1.18,–,11.9,6.5,–,–,–,–
1.25,1.48,1.4,–,–,–,–,–,C[C@@]12CC[C@@H]3OCC[C@@H]3C1CC[C@@]13CC(CCC12)[C@@](O)(CO)C3 (stereo not given in full),–,1.2,–,1.44,–,–,–,7.4,14.5,0.54 uM min-1 (mg of protein)-1,–
